Experimental data from different studies.
Compare with care: the assays were run in different laboratories.
CDK9 with cyclin T1: Cyclin-dependent kinase 9, with cyclin T1 (CDK9, Homo sapiens, UniProt P50750)
CDK9: Cyclin-dependent kinase 9 (CDK9, Homo sapiens, UniProt P50750)
CDK9 with cyclin K: Cyclin-dependent kinase 9, with cyclin K (CDK9, Homo sapiens, UniProt P50750)

Structure (SMILES) | target | observed | mode | method | tested at | endpoint | result
COc1cc(/C=C/C(=O)CC(=O)/C=C/c2ccc(O)c(OC)c2)ccc1O | CDK9 with cyclin T1 | enzyme activity | inhibitor | – | 1 µM | activity vs control | 88%
COc1cc(-c2cc(-c3ccc(N4CCNCC4)cc3)cnc2C)cc(OC)c1OC | CDK9 with cyclin T1 | enzyme activity | inhibitor | – | 1 µM | inhibition | 3%
COc1cc(Nc2cnc(C#N)c(O[C@H](C)CN(C)C)n2)ncc1-c1cnn(C)c1 | CDK9 with cyclin T1 | enzyme activity | inhibitor | radiometric | 1 µM | remaining activity | 84%
CN(C)C1CCN(CC#Cc2nn(C3CCCC3)c3nc(NCc4ccccc4)ncc23)C1 (centres unmarked) | CDK9 with cyclin T1 | enzyme activity | inhibitor | FRET | 10 µM | inhibition | -12%
C=CC(=O)Nc1cc(Nc2nccc(Nc3cc(Cl)c(F)cc3C(C)(C)O)n2)c(OC)cc1N1CC[C@@H](N(C)C)C1 | CDK9 with cyclin T1 | enzyme activity | inhibitor | – | 1 µM | inhibition | 10%
CCC(=O)N[C@@H]1CC[C@H](C(=O)N(C)c2ccc(-c3nc4ccccc4o3)cc2)C1 | CDK9 | cell-free assay | – | competition with immobilised ligand | 1 µM | remaining binding | 100%
CCCCNc1ncc2c(-c3ccc(F)cc3)nn(C[C@H]3CC[C@H](N)CC3)c2n1 | CDK9 | target engagement in cells | inhibitor | chemoproteomics | 20 mM | inhibition | 29.3%
CCOC(=O)c1cc2cc(-c3cc(C(=O)NCc4ccc(C(=O)O)cc4)nn3C)ccc2[nH]1 | CDK9 | cell-free assay | – | competition with immobilised ligand | 0.1 µM | remaining binding | 97%
CCCOc1ccc(OC)c(F)c1C(=O)c1ccc(C(=O)N[C@@H]2CNC[C@H]2NC(=O)c2ccc3[nH]ncc3c2)cc1 | CDK9 with cyclin T1 | enzyme activity | inhibitor | – | 10 µM | remaining activity | 101%
Cc1cc(NC(=O)c2cccc(S(F)(F)(F)(F)F)c2)cc(-n2ccn3nc(-c4cccnc4)cc23)c1 | CDK9 | cell-free assay | – | competition with immobilised ligand | 1 µM | remaining binding | 100%
CCN(CC)CCNC(=O)c1c(C)[nH]c(/C=C2\C(=O)Nc3ccc(F)cc32)c1C | CDK9 with cyclin T1 | enzyme activity | inhibitor | – | 0.3 µM | inhibition | -7%
Cc1nc(C2CCN(C(=O)c3ccc(OC(F)(F)F)cc3N)CC2)c2ncc(N3CCN(C)CC3)cc2n1 | CDK9 | cell-free assay | – | competition with immobilised ligand | 1 µM | remaining binding | 79%
CC(C)(C)c1nc2c(s1)c1nc(N)ncc1c1ccc(NS(=O)(=O)c3c(F)cccc3F)c(F)c12 | CDK9 with cyclin T1 | enzyme activity | inhibitor | radiometric | 1 µM | remaining activity | 102%
Cc1ccc(NC(=O)c2ccc(CN3CCN(C)CC3)cc2)cc1Nc1nc(-c2cccnc2)cs1 | CDK9 with cyclin K | cell-free assay | – | – | 0.5 µM | remaining signal | 109%
CN1CC(Oc2cnc(C#N)cc2-c2ccn3nc(NC(=O)C4CC4)cc3c2)C1 | CDK9 with cyclin T1 | enzyme activity | inhibitor | – | 1 µM | inhibition | -15%
Nc1nc(Nc2ccc(S(N)(=O)=O)cc2)sc1C(=O)c1ccccc1[N+](=O)[O-] | CDK9 | enzyme activity | inhibitor | – | 0.1 µM | inhibition | 90 to 93%

Structure (SMILES) | target | observed | mode | method | tested at | endpoint | result
C[C@H](c1cccc(C#N)c1)n1cc(Cl)cc(C(N)=O)c1=N | CDK9 | cell-free assay | – | competition with immobilised ligand | 1 µM | remaining binding | 84%
CS(=O)(=O)Nc1cccc(-c2csc(NC(=O)CSc3nc4nccnc4c(=O)n3CCc3ccccc3)n2)c1 | CDK9 with cyclin K | enzyme activity | inhibitor | – | 10 µM | inhibition | -1%
CCOc1cc(-c2nncn2C)ccc1Nc1ncc2cc(C)nc(NCC(C)(C)C)c2n1 | CDK9 with cyclin K | cell-free assay | – | TR-FRET | 1 µM | inhibition | ≤ 15%
CS(=O)(=O)NCC[C@H](NC(=O)c1cncc2c1cnn2-c1ccc(F)cc1)c1ccnc(S(C)(=O)=O)c1 | CDK9 | cell-free assay | – | competition with immobilised ligand | 1 µM | remaining binding | 100%
Cc1ccc(NC(=O)c2ccc(C)c(C(F)(F)F)c2)cc1C#Cc1nn(C2CCC(O)CC2)c2ncnc(N)c12 (centres unmarked) | CDK9 with cyclin T1 | cell-free assay | – | – | 10 µM | remaining signal | 113%
c1ccc(CNc2nc(N3CCOc4ccccc43)nc3c2CCCC3)cc1 | CDK9 | target engagement in cells | inhibitor | chemoproteomics | 20 mM | inhibition | -15.3%
Cc1ccc(Nc2nccc(N(C)c3ccc4c(C)n(C)nc4c3)n2)cc1S(N)(=O)=O | CDK9 with cyclin K | enzyme activity | inhibitor | – | 0.5 µM | remaining activity | 92.7%
CNC(=O)c1cc(Oc2ccc(NC(=O)Nc3ccc(Cl)c(C(F)(F)F)c3)cc2)ccn1 | CDK9 with cyclin T1 | enzyme activity | inhibitor | – | 0.3 µM | inhibition | -4%
C#Cc1cccc(Nc2ncnc3cc(OCCOC)c(OCCOC)cc23)c1 | CDK9 with cyclin T1 | cell-free assay | – | – | 0.5 µM | remaining signal | 87.3%
CCCOc1ccc([C@H]2[C@H](C(=O)O)[C@@H](c3ccc4c(c3)OCO4)CN2CC(=O)Nc2c(CC)cccc2CC)cc1 | CDK9 | cell-free assay | – | competition with immobilised ligand | 1 µM | remaining binding | 88%
O=C1NC(=O)c2cc(Nc3ccc(F)cc3)c(Nc3ccc(F)cc3)cc21 | CDK9 with cyclin K | cell-free assay | – | – | 0.5 µM | remaining signal | 90.8%
CC(C)(C)c1nc(-c2cccc(NS(=O)(=O)c3c(F)cccc3F)c2F)c(-c2ccnc(N)n2)s1 | CDK9 with cyclin K | enzyme activity | inhibitor | radiometric | 1 µM | remaining activity | 98%
O=C1Nc2ccc(Cl)cc2C1=Cc1cc(Cl)c(O)c(Cl)c1 | CDK9 with cyclin K | cell-free assay | – | – | 0.5 µM | remaining signal | 79.4%
Cc1ccc(-n2nc(C(C)(C)C)cc2NC(=O)Nc2ccc(OCCN3CCOCC3)c3ccccc23)cc1 | CDK9 with cyclin T1 | enzyme activity | inhibitor | – | 10 µM | inhibition | -17%
c1ccc(N2CCN(Cc3nc4ccccc4[nH]3)CC2)nc1 | CDK9 | binding | – | competition with immobilised ligand | 1 µM | remaining binding | 100%
N#CCCc1ccc2c(c1)-c1[nH]c3ccc([N+](=O)[O-])cc3c1CC(=O)N2 | CDK9 with cyclin T1 | cell-free assay | – | – | 0.5 µM | remaining signal | 28.6%
